Laboratory results published in ChEMBL document CHEMBL2163334, “Discovery of highly potent and selective pan-Aurora kinase inhibitors with enhanced in vivo antitumor therapeutic index” (J Med Chem, 2012).
Calls of active or inactive are those of the source. No cut-off for these calls is given here.

Columns and labels:
[1] = target: Aurora kinase B (Homo sapiens, UniProt Q96GD4); assay: Inhibition of Aurora kinase B-mediated histone H3 Ser10 phosphorylation in human HCT116 cells after 2 hrs by sandwich ELISA; assay type: cell-based, HCT-116
Aurora kinase B, sequence (Q96GD4 whole entry): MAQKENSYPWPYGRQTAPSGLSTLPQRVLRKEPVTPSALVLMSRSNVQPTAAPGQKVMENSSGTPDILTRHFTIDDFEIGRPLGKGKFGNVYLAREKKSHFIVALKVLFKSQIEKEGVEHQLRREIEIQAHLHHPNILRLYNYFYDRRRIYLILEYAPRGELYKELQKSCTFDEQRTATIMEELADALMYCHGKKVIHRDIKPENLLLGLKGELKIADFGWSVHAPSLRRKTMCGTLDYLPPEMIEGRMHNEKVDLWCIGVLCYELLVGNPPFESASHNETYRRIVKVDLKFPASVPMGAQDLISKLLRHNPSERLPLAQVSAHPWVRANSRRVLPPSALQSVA
Summary of the method: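 HCT-116 cells seeded 4 × 10⁴/well, 4-6 h at 37 °C, then arrested overnight (16-18 h) with nocodazole at 66 ng/mL final. Treated 2 h with nine-point 3-fold dilutions in DMSO; lysed with phosphatase inhibitor, phospho-H3 (Ser10) sandwich ELISA read at 450 nm. IC50 = 50% inhibition of phosphorylation; duplicate runs averaged.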

[2] = Clearance in Sprague-Dawley rat at 1 mg/kg, iv administered using PEG400/water as vehicle; assay type: ADME, organism-based; set-up: dose 1 mg/kg, route intravenous; settings: in vivo
Summary of the method: (§1)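 SD rats fasted overnight, given 1 mg/kg iv in PEG400/water (3:1, v/v); three per arm. Blood into K3 EDTA at 5, 15, 30 min, 1, 2, 4, 6, 24 h, spun at 4 °C; plasma extracted with six volumes acetonitrile plus internal standard and quantified by LC-MS/MS (C8 column, formic acid/ACN gradient).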

[3] = Volume of distribution in Nu/Nu rat at 50 mg/kg, iv administered using TPPW as vehicle; assay type: ADME, organism-based; set-up: dose 50 mg/kg, route intravenous; settings: in vivo
Summary of the method: (§2)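 Plasma from K3 EDTA blood at 5, 15, 30 min, 1, 2, 4, 6, 24 h; acetonitrile extraction with internal standard, LC-MS/MS on C8 column, 5-95% ACN gradient with 0.05% formic acid.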

[4] = AUC (0 to infinity) in Nu/Nu rat at 5 mg/kg, iv administered using TPPW as vehicle; assay type: ADME, organism-based; set-up: dose 5 mg/kg, route intravenous, time infinity; settings: plasma; summary of the method: as §2
[5] = AUC (0 to infinity) in Nu/Nu rat at 50 mg/kg, iv administered using TPPW as vehicle; assay type: ADME, organism-based; set-up: time infinity, dose 50 mg/kg, route intravenous; settings: plasma; summary of the method: as §2
[6] = Half life in Sprague-Dawley rat at 1 mg/kg, iv administered using PEG400/water as vehicle; assay type: ADME, organism-based; set-up: dose 1 mg/kg, route intravenous; settings: in vivo; summary of the method: as §1
[7] = Half life in Nu/Nu rat at 5 mg/kg, iv administered using TPPW as vehicle; assay type: ADME, organism-based; set-up: dose 5 mg/kg, route intravenous; settings: in vivo; summary of the method: as §2
[8] = system: HCT-116; assay: Antitumor activity against human HCT116 cells xenografted in athymic nude rat assessed as tumor growth inhibition at 20 mg/kg, iv administered every other day from day 10 post tumor-injection for 3 weeks relative to vehicle treated control; assay type: functional; settings: read-out: TGI
Summary of the method: (§3)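 Subcutaneous flank HCT-116 xenografts in nude rats; at Day 1 groups of 10 with mean tumor 301-306 mm³. Tail-vein iv in TPPW (2% Tween-80, 5% propylene glycol, 10% PG-400, 83% water) at 10 mL/kg, weight-adjusted: days 1,3,5,8,10,12,15,17,19 or days 1-4, 8-11, 15-18. Irinotecan control 100 mg/kg ip weekly ×3.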

[9] = system: HCT-116; assay: Antitumor activity against human HCT116 cells xenografted in athymic nude rat assessed as tumor growth inhibition at 2.5 mg/kg, iv administered QD for 4 days per week followed by 3 days off per week for 3 weeks; assay type: functional, organism-based; set-up: dose 2.5 mg/kg; summary of the method: as §3
[10] = system: Rattus norvegicus; assay: Toxicity in athymic nude rat bearing human HCT116 cells assessed as adverse effects at 5 to 10 mg/kg, iv administered QD for 4 days per week followed by 3 days off per week for 3 weeks; assay type: organism-based, HCT-116; set-up: dose 5-10 mg/kg, route intravenous; settings: in vivo; summary of the method: as §3

IC50 [1]: 6.1 nM
clearance [2]: 21.1 mL/min/kg
Vd [3]: 0.62 L/kg
AUC(0-inf) [4]: 7.7 µM·h
AUC(0-inf) [5]: 181 µM·h
half-life [6]: 17.5 h
half-life [7]: 1.1 h
SMILES: Cc1cc(Nc2nc(Sc3ccc(NC(=O)CN4CC[C@@H](C(=O)N5CCC(F)(F)C5)C4)cc3)nn3cccc23)n[nH]1
inhibition in vivo at 20 mg/kg [8]: 85%
TGI [9]: Active
Activity [10]: Non-toxic
